Assay results as given in ChEMBL document CHEMBL1138187, “2-(2-Thienyl)-5,6-dihydroxy-4-carboxypyrimidines as inhibitors of the hepatitis C virus NS5B polymerase: discovery, SAR, modeling, and mutagenesis” (J Med Chem, 2006).
Activity calls are given as the source filed them. The rule behind the calls is not given here.

Legend:
[1] = target: RNA-directed RNA polymerase (Hepacivirus hominis) (UniProt O39930); assay: Inhibitory activity against HCV 1b BK NS5B deltaC55 RNA polymerase at 50 uM; settings: Hepatitis C virus subtype 1b
[2] = system: O=c1ccn([C@@H]2O[C@H](COP(=O)(O)OP(=O)(O)OP(=O)(O)O)[C@@H](O)[C@H]2O)c(=O)[nH]1; assay: Activity against HCV 1b BK NS5B deltaC55 RNA polymerase; settings: Hepatitis C virus subtype 1b
Summary of the method: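 HCV genotype 1b BK-strain NS5B ΔC55 (residues 1-536) expressed in E. coli BL21(DE3) and purified; activity measured with a homopolymeric RNA template, assay run at pH 7.4 with Mg; IC50 is the mean of at least three independent determinations.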

[3] = target: RNA-directed RNA polymerase (Hepacivirus hominis) (UniProt O39930); assay: Inhibition of replication of HCV 1b BK RNA in Huh7 cells at 100 uM in presence of 10% fetal calf serum; format: functional, cell-based; settings: Huh-7
Summary of the method: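 Subgenomic HCV RNA replicon in Huh-7 cells, modified Bartenschlager procedure with 10% fetal calf serum; compounds first tested at a fixed 100 µM, with EC50 determined only where inhibition exceeded 50%; values averaged over at least three independent determinations.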

[4] = target: RNA-directed RNA polymerase (Hepacivirus hominis) (UniProt O39930); assay: Inhibitory activity against HCV 1b BK NS5B deltaC55 RNA polymerase at 200 uM; settings: Hepatitis C virus subtype 1b
[5] = system: O=c1ccn([C@@H]2O[C@H](COP(=O)(O)OP(=O)(O)OP(=O)(O)O)[C@@H](O)[C@H]2O)c(=O)[nH]1; assay: Activity against HCV 1b BK NS5B deltaC55-R158M mutant RNA polymerase; settings: Hepatitis C virus subtype 1b
Summary of the method: (§1)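 HCV 1b-BK NS5B∆C55 (residues 1-536) carrying R158M or R158K, expressed in E. coli BL21(DE3) and purified. Polymerase run on a homopolymeric template RNA with UTP as substrate; IC50 and UTP Km measured in duplicate.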

[6] = system: O=c1ccn([C@@H]2O[C@H](COP(=O)(O)OP(=O)(O)OP(=O)(O)O)[C@@H](O)[C@H]2O)c(=O)[nH]1; assay: Activity against HCV 1b BK NS5B deltaC55-R158K mutant RNA polymerase; settings: Hepatitis C virus subtype 1b; summary of the method: as §1
Huh-7 = assay: Cytotoxicity against Huh7 cells upto 100 uM; format: functional, cell-based; settings: Homo sapiens

Molecule | inhibition [1] | inhibition [3] | also measured
O=C(O)c1nc(-c2ncc[nH]2)nc(O)c1O | 50% | – | –
RNA-directed RNA polymerase (Hepacivirus hominis), O39930 | – | – | Km [2]: 6 µM
O=C(O)c1nc(Cc2ccccc2)nc(O)c1O | 24% | – | –
CS(=O)(=O)c1nc(O)c(O)c(C(=O)O)n1 | – | inactive | –
O=C(O)c1nc(C2CCCCC2)nc(O)c1O | – | inactive | inhibition [4]: 31%
O=C(O)c1nc(-c2cccs2)nc(O)c1O | – | inactive | –
CCCCc1nc(O)c(O)c(C(=O)O)n1 | 0% | – | –
O=C(O)c1nc(-c2nccs2)nc(O)c1O | – | < 20% | –
O=C(O)c1nc(-c2nccn2Cc2ccccc2)nc(O)c1O | 30% | – | –
CSc1nc(O)c(O)c(C(=O)O)n1 | 55% | inactive | –
RNA-directed RNA polymerase (Hepacivirus hominis) (from UniProt O39930) UNDEFINED MUTATION | – | – | Km [5]: 15 µM; Km [6]: 20 µM
O=C(NCc1ccccc1Cl)Nc1ccsc1-c1nc(O)c(O)c(C(=O)O)n1 | – | – | Activity (Huh-7): inactive
O=C(Nc1ccsc1-c1nc(O)c(O)c(C(=O)O)n1)OCCc1ccccc1 | – | < 20% | –
